From publication PMC11701428 (RSC Advances, 2025)

Key:
PARP-1 = PARP-1 (Homo sapiens, UniProt P09874); experiment: PARP-1 enzyme inhibition; type: biochemical; settings: for percentage of inhibition of PARP-1: concentration not given
EGFR = EGFR (Homo sapiens, UniProt P00533); experiment: EGFR-TK enzyme inhibition; type: biochemical; settings: for percentage of inhibition of EGFR: concentration not given
HepG2 cells [1] = experiment: Cell cycle analysis by flow cytometry in HepG2 cells; type: cell-based; settings: HepG2, treated at IC50 for 48 h
How it was run: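 Flow cytometric cell-phase distribution of HepG2 cells. Cells were left untreated or given test compound at its IC50 for 48 h. Data are mean ± SD of three independent runs.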

HepG2 cells [2] = experiment: Annexin V/PI staining flow cytometry; type: cell-based; settings: HepG2, treated at IC50 for 48 h
[3] = tested on: apoptosis-related genes (P53, Bax, caspases 3, 8, 9, BCL-2) in HepG2 cells; experiment: RT-PCR gene expression of apoptosis-related genes in HepG2 cells; type: cell-based; settings: HepG2, IC50, 48 h, normalized to β-actin
HepG2 cells [4] = experiment: MTT cytotoxicity assay against HepG2 cells; type: cell-based; settings: read-out: IC50 ± SD HepG2, mean ± SD of three independent trials
How it was run: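 HepG2 cells (NCI Cairo) grown in RPMI-1640 with L-glutamine, 10% FBS and 1% penicillin–streptomycin at 37 °C, 5% CO2. Plated in triplicate at 5 × 10^4 cells; next day treated at 0.01, 0.1, 1, 10 and 100 μM. Viability measured by MTT relative to control, IC50 computed. Mean ± SD of three independent trials.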

Sequence of PARP-1 (P09874 whole entry): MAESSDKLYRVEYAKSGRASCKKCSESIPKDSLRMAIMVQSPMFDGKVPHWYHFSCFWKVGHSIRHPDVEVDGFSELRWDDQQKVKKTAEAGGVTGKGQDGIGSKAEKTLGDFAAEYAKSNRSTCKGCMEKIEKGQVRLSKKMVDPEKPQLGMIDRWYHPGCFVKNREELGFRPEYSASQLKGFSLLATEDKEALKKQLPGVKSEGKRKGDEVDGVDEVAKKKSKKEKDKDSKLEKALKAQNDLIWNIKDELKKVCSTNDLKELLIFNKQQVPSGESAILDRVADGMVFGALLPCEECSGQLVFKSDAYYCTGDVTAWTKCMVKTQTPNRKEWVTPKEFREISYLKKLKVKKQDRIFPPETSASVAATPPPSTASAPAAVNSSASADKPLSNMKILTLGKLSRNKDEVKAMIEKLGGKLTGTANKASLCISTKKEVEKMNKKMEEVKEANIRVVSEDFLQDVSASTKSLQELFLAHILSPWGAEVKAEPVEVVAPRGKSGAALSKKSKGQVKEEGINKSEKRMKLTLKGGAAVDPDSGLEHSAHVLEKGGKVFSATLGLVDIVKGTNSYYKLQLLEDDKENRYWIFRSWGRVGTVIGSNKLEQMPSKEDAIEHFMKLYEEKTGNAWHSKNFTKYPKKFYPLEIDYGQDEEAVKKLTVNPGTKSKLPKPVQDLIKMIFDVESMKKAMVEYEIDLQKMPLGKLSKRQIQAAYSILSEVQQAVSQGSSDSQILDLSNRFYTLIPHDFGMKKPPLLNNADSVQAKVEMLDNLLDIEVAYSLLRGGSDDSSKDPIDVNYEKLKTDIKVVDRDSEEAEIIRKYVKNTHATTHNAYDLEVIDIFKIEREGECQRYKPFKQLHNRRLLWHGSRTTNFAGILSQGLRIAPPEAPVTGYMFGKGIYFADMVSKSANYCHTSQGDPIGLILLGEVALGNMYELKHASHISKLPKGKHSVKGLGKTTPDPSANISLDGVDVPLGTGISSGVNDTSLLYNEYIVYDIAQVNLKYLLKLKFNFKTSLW
Sequence of EGFR (P00533 25-1210): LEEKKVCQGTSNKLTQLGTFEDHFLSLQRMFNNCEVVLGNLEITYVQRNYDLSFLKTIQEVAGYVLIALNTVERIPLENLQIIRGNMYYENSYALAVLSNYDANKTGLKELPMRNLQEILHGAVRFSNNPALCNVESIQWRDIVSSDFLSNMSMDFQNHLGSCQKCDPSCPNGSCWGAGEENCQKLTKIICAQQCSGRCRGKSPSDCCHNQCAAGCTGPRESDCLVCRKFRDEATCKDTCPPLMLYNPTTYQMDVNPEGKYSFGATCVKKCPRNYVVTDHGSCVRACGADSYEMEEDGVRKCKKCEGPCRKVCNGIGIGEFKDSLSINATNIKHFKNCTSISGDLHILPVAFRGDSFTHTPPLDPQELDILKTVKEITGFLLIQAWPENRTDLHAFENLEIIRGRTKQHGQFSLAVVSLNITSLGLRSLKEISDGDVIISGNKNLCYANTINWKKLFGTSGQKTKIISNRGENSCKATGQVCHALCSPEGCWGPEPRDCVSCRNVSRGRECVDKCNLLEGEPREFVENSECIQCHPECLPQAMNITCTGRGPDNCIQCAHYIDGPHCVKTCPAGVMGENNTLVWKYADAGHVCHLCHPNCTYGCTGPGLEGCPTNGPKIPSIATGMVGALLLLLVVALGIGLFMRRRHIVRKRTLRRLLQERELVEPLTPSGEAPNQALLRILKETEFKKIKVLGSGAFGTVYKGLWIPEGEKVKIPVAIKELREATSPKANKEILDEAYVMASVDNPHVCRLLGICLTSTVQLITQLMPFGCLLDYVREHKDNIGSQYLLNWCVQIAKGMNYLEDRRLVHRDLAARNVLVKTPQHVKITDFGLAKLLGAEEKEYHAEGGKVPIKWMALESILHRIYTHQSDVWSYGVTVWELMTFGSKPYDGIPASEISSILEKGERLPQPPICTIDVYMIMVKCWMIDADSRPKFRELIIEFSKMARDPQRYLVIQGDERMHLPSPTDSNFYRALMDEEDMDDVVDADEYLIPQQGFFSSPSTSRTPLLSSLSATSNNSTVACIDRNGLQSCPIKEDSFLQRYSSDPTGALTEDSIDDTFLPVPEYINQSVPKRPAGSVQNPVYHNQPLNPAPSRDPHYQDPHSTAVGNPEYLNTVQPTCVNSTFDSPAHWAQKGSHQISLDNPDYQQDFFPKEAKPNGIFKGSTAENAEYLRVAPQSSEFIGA

| Structure (SMILES) | IC50 (PARP-1) | percentage of inhibition of PARP-1 (PARP-1) | IC50 (EGFR) | percentage of inhibition of EGFR (EGFR) | IC50 (HepG2 cells [4]) | also measured |
| --- | --- | --- | --- | --- | --- | --- |
| Cc1c(C(=O)[C@H]2[C@H](c3cc4ccccc4o3)C3CCCN3[C@]23C(=O)Nc2ccc(F)cc23)nnn1-c1c(Cl)cc(Cl)cc1Cl (stereo partly drawn) [4g, (1′S,2′S,3R)-1′-(Benzofuran-2-yl)-5-fluoro-2′-(5-methyl-1-(2,4,6-trichlorophenyl)-1H-1,2,3-triazole-4-carbonyl)-1′,2′,5′,6′,7′,7a′-hexahydrospiro[indoline-3,3′-pyrrolizin]-2-one] |  |  |  |  | 8900 ± 300 nM |  |
| Cc1c(C(=O)/C=C/c2cc3ccccc3s2)nnn1-c1c(Cl)cc(Cl)cc1Cl [1b, (E)-3-(Benzo[b]thiophen-2-yl)-1-(5-methyl-1-(2,4,6-trichlorophenyl)-1H-1,2,3-triazol-4-yl)prop-2-en-1-one] |  |  |  |  | 8500 ± 400 nM |  |

The next lines start with results.

| IC50 (PARP-1) | percentage of inhibition of PARP-1 (PARP-1) | IC50 (EGFR) | percentage of inhibition of EGFR (EGFR) | Structure (SMILES) | IC50 (HepG2 cells [4]) | also measured |
| --- | --- | --- | --- | --- | --- | --- |
| 18.4 ± 1 nM | 86.6% | 116 ± 3.1 nM | 84.3% | Cc1c(C(=O)[C@H]2[C@H](c3cc4ccccc4s3)C3CCCN3[C@]23C(=O)Nc2ccc(F)cc23)nnn1-c1c(Cl)cc(Cl)cc1Cl (stereo partly drawn) [4f, (1′S,2′S,3R)-1′-(Benzo[b]thiophen-2-yl)-5-fluoro-2′-(5-methyl-1-(2,4,6-trichlorophenyl)-1H-1,2,3-triazole-4-carbonyl)-1′,2′,5′,6′,7′,7a′-hexahydrospiro[indoline-3,3′-pyrrolizin]-2-one] |  |  |
| 2.01 ± 0.1 nM | 95.2% | 74.6 ± 1.8 nM | 94.1% | Cc1c(C(=O)[C@H]2[C@H](c3cc4ccccc4o3)C3CCCN3[C@]23C(=O)Nc2cc(Cl)ccc23)nnn1-c1c(Cl)cc(Cl)cc1Cl (stereo partly drawn) [4a, (1′S,2′S,3R)-1′-(Benzofuran-2-yl)-6-chloro-2′-(5-methyl-1-(2,4,6-trichlorophenyl)-1H-1,2,3-triazole-4-carbonyl)-1′,2′,5′,6′,7′,7a′-hexahydrospiro[indoline-3,3′-pyrrolizin]-2-one] |  | cell population in S-phase (HepG2 cells [1]; control 30%): 33%; cell population in G2/M-phase (HepG2 cells [1]; control 34%): 42%; early apoptosis cell population (HepG2 cells [2]): 12.1%; induction of apoptosis versus untreated control (HepG2 cells [2]): 6.62 fold; late apoptosis cell population (HepG2 cells [2]): 0.95%; cells in necrosis (HepG2 cells [2]; untreated 0.61%): 0.58%; cell population in total apoptosis (HepG2 cells [2]; untreated 1.97%): 13.05%; Bax gene expression fold change ([3]; 2^−ΔΔCT): 4.6 fold; P53 gene expression fold change ([3]; 2^−ΔΔCT): 9.3 fold; caspase 3 gene expression fold change ([3]; 2^−ΔΔCT): 5.6 fold; caspase 8 gene expression fold change ([3]; 2^−ΔΔCT): 3.5 fold; caspase 9 gene expression fold change ([3]; 2^−ΔΔCT): 8.6 fold; BCL-2 gene expression (fold, decrease) ([3]; anti-apoptotic gene, decreased): 0.37 fold |
| 3.6 ± 0.3 nM | 81.2% | 85.3 ± 2.9 nM | 90.1% | Cc1c(C(=O)[C@H]2[C@H](c3cc4ccccc4s3)C3CCCN3[C@]23C(=O)Nc2cc(Cl)ccc23)nnn1-c1c(Cl)cc(Cl)cc1Cl (stereo partly drawn) [4b, (1′S,2′S,3R)-1′-(Benzo[b]thiophen-2-yl)-6-chloro-2′-(5-methyl-1-(2,4,6-trichlorophenyl)-1H-1,2,3-triazole-4-carbonyl)-1′,2′,5′,6′,7′,7a′-hexahydrospiro[indoline-3,3′-pyrrolizin]-2-one] |  |  |
